How the values were obtained:
[1] = Inhibition of osteoclastogenesis in RANKL and M-CSF-stimulated mouse BMDM cells at 200 uM after 4 days by TRAP assay; type: functional; settings: 96 h
How it was run: (§1)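 Mouse femur/tibia marrow cells grown 3 days at 37 °C in R-MEM/10% FBS with M-CSF 100 ng/mL to give BMMs, lifted with trypsin/EDTA. They were then differentiated with M-CSF 20 ng/mL and RANKL 100 ng/mL plus compound, with medium changed every 2 days. At day 4, TRAP staining was done and TRAP-positive multinucleated cells per well were counted relative to DMSO control.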

BMDM = test: Inhibition of osteoclastogenesis in RANKL and M-CSF-stimulated mouse BMDM cells after 4 days by TRAP assay; type: functional, cell-based; how it was run: as §1
[2] = Cytotoxicity against RANKL and M-CSF-stimulated mouse BMDM cells at 100 to 200 uM after 72 hrs by MTS-cell titer assay; type: cell-based
How it was run: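 Bone marrow macrophages from femora and tibia of 6-8 week old mice, expanded 3 days in R-MEM/10% FBS with M-CSF 100 ng/mL, then trypsin/EDTA-lifted. Cells exposed to compound alongside recombinant M-CSF 20 ng/mL plus RANKL 100 ng/mL for 72 h at 37 °C. Percent survival read by MTS (CellTiter 96 Aqueous) against DMSO-treated control.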

| SMILES | inhibition at 200 µM [1] [%] | Activity (BMDM) | Activity [2] |
| --- | --- | --- | --- |
| CCCCC/C=C\C/C=C\CCCCCCCC(=O)OC[C@@H](O)CO[C@H]1O[C@H](CS(=O)(=O)O)[C@@H](O)[C@H](O)[C@H]1O | 97 | Dose-dependent effect |  |
| CC1=CC(=O)CC(C)(C)[C@@]1(O)/C=C/[C@H](C)O[C@@H]1O[C@H](CO)[C@@H](O)[C@H](O)[C@H]1O [6S,9S-ROSEOSIDE] | 75 | Dose-dependent effect | Non-toxic |
| CO[C@@H]1C[C@](O)(CO[C@@H]2O[C@H](CO)[C@@H](OC(=O)/C=C/c3ccc(O)c(O)c3)[C@H](O)[C@H]2O)[C@H](OC)O1 [CIBOTIUMBAROSIDE B] | 73 | Dose-dependent effect | Non-toxic |
